Test [1] in a line: Her2 expression decrease, cell viability multiplex – SKBR3 breast tumor cells, AlphaScreen, ATP viability, primary screen (AID 461).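 As to Her2 level: lower value means less Her2 protein in the cells.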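 As to viability: percent of carrier control wells set as 100% viability.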 The note with it: SKBR3 Her2 protein level, 18-24 h, measured here: SKBR3 viability, ATP luminescence, at 10 µM. A general note: Alpha assays give light when donor and acceptor beads are brought close together.
Test [2] deals with Receptor tyrosine-protein kinase erbB-2 (Homo sapiens) (UniProt P04626). The test is described as above. The note with it: 18-24 h, at 10 µM, stronger effect = lower value.
Test [3] in a line: reduced viability of SK-BR-3 breast cancer cells – cell-based, 24 h, human, pilot screen (AID 572;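 active = viability at or below 10% of carrier control in both of two separate runs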;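 also: compound exposure lasted between 18 and 24 h rather than exactly 24 h; 100% = carrier-treated control wells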). The note with it: SK-BR-3 viability, CellTiter-Glo luminescence, at 10 µM, stronger effect = lower value. On the technique in general: ATP-based viability assays read luminescence as a measure of living cells.
A short description of test [4]: HUVEC growth inhibition – cell-based, human, primary screen (AID 575;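 active = viability at or below 30% in both replicate assays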;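 also: 100% = median of untreated cell wells with 0.1% DMSO on each plate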). As to conditions: HUVEC proliferation, CellTiter-Glo luminescence, 72 h; at 10 µM; stronger effect = lower value. An outline of the steps: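 System – primary HUVEC, no more than 12 passages · Medium – Low-serum (2% FBS) EBM, supplemented · Times – 72 h exposure, 37 °C, 5% CO2, 30 min RT equilibration · Measured by – luminescent ATP assay · Read-out – % viability relative to median vehicle-well signal on each plate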

Test [5] in a line: H69AR cell proliferation blockers – human, duplicate replicates, primary screen (AID 580;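 active = viability at or under a set limit in both replicates, limit being median viability minus 3 SD, cut at about 48% in these data, passing the limit was not always enough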;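 also: 100% = mean luminescence of untreated wells and 0% = no signal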). As to conditions: H69AR lung tumor cells viability, ATP luminescence, 72 h; at 10 µM; stronger effect = lower value.
The nature of test [6]: MRP1 drug-resistance reversers in H69AR cells – cell-based, doxorubicin co-treatment, pilot screen (AID 601;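 active = viability loss from added drug above about 55%, and viability with drug at most 40%, in both replicates, limit read from the data, passing the limit was not always enough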). As to conditions: CellTiter-Glo, 72 h, at 10 µM; for differential viability (reversal): stronger effect = higher value.
Test [7] can be described thus: yeast transport mutant growth inhibition pilot in 384-well plates, post-Golgi transport modulator project (AID 636; in the data active = inhibition above about 31%). As to conditions: absorbance 615 nm, about 18 h, stronger effect = higher value.
Test [8] in a line: growth suppression of yeast trafficking mutant, preliminary HTS, modulators of trafficking downstream of Golgi apparatus project, 1536-format plate, OD 615 nm (AID 637; in the data active = inhibition above about 30%). The note with it: yeast transport mutant growth, absorbance 615 nm, 18 h; stronger effect = higher value.
Setting [9] is: H69AR cells + 2 uM doxorubicin, measured here: viability with 2 uM doxorubicin, stronger effect = lower value.
The mark [10] stands for this setting: H69AR cells, compound alone cytotoxicity.

The record followed here is PubChem BioAssay.

For orientation: viability means a read-out of living cells in per cent, often relative to untreated cells. The term inhibition denotes the drop in the measured response relative to a control, in per cent.

Each structure is given as a SMILES string. The source made the active and inactive calls.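 The calls were made as follows, unless noted: active = Her2 level under about 52% in both replicate screens, with viability over 70% of control (limit read from the data); inconclusive = Her2 under the limit in one screen only, or viability under 70%; inactive = Her2 level above the set limit.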

Chain of Receptor tyrosine-protein kinase erbB-2 (Homo sapiens) (P04626 whole entry, looked up): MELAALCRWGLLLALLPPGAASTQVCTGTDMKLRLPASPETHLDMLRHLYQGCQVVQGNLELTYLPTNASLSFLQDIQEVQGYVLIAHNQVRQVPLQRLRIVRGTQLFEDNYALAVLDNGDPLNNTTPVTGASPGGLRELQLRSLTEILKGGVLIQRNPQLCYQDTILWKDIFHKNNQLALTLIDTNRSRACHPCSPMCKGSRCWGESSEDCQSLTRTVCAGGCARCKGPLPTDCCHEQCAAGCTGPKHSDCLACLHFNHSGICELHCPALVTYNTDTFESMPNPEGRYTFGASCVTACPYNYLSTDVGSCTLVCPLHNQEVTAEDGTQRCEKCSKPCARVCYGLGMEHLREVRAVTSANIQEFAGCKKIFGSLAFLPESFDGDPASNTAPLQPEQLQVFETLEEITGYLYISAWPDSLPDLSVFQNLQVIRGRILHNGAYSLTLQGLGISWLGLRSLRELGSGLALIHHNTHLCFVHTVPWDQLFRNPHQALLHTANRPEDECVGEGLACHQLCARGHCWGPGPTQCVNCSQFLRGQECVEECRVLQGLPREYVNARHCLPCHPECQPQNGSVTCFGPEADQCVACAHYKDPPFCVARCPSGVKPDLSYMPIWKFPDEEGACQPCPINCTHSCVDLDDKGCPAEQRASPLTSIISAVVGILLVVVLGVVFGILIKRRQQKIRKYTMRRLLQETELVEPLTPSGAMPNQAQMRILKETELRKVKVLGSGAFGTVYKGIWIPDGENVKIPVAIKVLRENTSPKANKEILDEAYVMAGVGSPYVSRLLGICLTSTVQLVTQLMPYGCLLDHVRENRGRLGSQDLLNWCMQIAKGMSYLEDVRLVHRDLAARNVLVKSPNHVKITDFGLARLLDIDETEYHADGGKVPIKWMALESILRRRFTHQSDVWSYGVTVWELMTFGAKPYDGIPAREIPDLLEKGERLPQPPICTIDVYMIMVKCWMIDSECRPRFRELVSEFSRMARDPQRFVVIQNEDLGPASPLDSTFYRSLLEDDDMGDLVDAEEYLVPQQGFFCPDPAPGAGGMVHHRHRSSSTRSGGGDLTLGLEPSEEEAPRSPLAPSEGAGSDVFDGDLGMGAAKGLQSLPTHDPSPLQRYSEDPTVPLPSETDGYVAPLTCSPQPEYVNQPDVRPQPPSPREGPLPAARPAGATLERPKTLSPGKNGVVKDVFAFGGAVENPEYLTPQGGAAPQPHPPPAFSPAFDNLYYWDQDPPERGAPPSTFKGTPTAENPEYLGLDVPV

For the molecule `C#CC(CO)N(CCN(Cc1ccccc1)C(C#C)CO)Cc1ccccc1` (stereo not given), the viability in test [1] was 107%; in test [3], 107% (inactive); in test [4] it was 79.4% (inactive); in test [5], 90.3% (inactive); in test [6] (setting [9]), 81.3%; in test [6] (setting [10]), 90.3%. The Her2 level in test [2] is 85% (inactive). In addition, the differential viability (reversal) in test [6] (H69AR cells + 2 uM doxorubicin) is 9.04% (inactive). For the same molecule, the inhibition in test [7] is -7.16% (inactive); in test [8], 1.5% (inactive).

As for `CCCNC(=O)c1ccccc1NC(=O)CN(c1ccccc1OCC)S(C)(=O)=O`, the viability in test [1] is 87%; in test [3], 87% (inactive); in test [4], 112% (inactive); in test [5], 98.1% (inactive); in test [6] (setting [9]), 90.6%; in test [6] (setting [10]) it was 98.1%. Moreover, the Her2 level in test [2] was 111% (inactive). Moreover, in test [6] (H69AR cells + 2 uM doxorubicin), the differential viability (reversal) is 7.5% (inactive). For the same molecule, the inhibition in test [7] was -0.13% (inactive); in test [8], -2.33% (inactive).

Regarding `CS(=O)(=O)N1CCCC(C(=O)NCc2ccccc2Cl)C1` (stereo not given), the viability in test [1] was 99%; in test [3], 99% (inactive); in test [4] it was 107% (inactive); in test [5], 86.5% (inactive); in test [6] (setting [9]) it was 91.3%; in test [6] (setting [10]), 86.5%. In test [2], the Her2 level was 89% (inactive). Further, the differential viability (reversal) in test [6] (H69AR cells + 2 uM doxorubicin) is -4.79% (inactive). Moreover, the inhibition in test [7] is -1.3% (inactive); in test [8], -0.95% (inactive).

For the molecule `COc1ccc(-c2cc3nc4n(c(=O)c3s2)CCC4)cc1`, the viability in test [1] is 129%; in test [3], 129% (inactive); in test [4], 103% (inactive); in test [5], 84.1% (inactive); in test [6] (setting [9]), 88.9%; in test [6] (setting [10]), 84.1%. Moreover, the Her2 level in test [2] is 101% (inactive). The differential viability (reversal) in test [6] (H69AR cells + 2 uM doxorubicin) was -4.84% (inactive). The inhibition was -5% (inactive) in test [7] and 3.44% (inactive) in test [8].

Consider `CCC(=NC(C)c1ccccc1)c1c(O)n(C)c(=O)n(C)c1=O` (stereo not given), for which the viability in test [1] was 94%; in test [3], 94% (inactive); in test [4], 72.8% (inactive); in test [5], 90.7% (inactive); in test [6] (setting [9]) it was 105%; in test [6] (setting [10]) it was 90.7%. The Her2 level in test [2] was 88% (inactive). In addition, the differential viability (reversal) in test [6] (H69AR cells + 2 uM doxorubicin) is -14.2% (inactive). The inhibition in test [7] is -2.89% (inactive); in test [8] it was 6.39% (inactive).

Consider `CC1CCCC(C)N1C(=O)COC(=O)c1ccc[nH]c1=O` (stereo not given), for which the viability was 102% in test [1]; 102% (inactive) in test [3]; 95.9% (inactive) in test [4]; 97.7% (inactive) in test [5]; 103% in test [6] (setting [9]); 97.7% in test [6] (setting [10]). The Her2 level in test [2] was 86% (inactive). The differential viability (reversal) in test [6] (H69AR cells + 2 uM doxorubicin) was -5.21% (inactive). Further, the inhibition in test [7] was -4.49% (inactive); in test [8], 1.67% (inactive).

In the case of `COc1ccc(-c2ccc(CCC(=O)O)n2NC(=O)c2cccs2)cc1`, the viability was 122% in test [1]; 122% (inactive) in test [3]; 95.5% (inactive) in test [4]; 101% (inactive) in test [5]; 98.3% in test [6] (setting [9]); 101% in test [6] (setting [10]). Besides, the Her2 level in test [2] is 92% (inactive). Moreover, the differential viability (reversal) in test [6] (H69AR cells + 2 uM doxorubicin) is 3% (inactive). The inhibition in test [7] is -2.76% (inactive); in test [8], 2.06% (inactive).

For `O=C(Nc1ccc2oc(-c3ccncc3)nc2c1)c1cccs1`, the viability in test [1] is 96%; in test [3], 96% (inactive); in test [4], 88.9% (inactive); in test [5] it was 79.6% (inactive); in test [6] (setting [9]) it was 78.9%; in test [6] (setting [10]), 79.6%. For the same molecule, the Her2 level in test [2] is 112% (inactive). The differential viability (reversal) in test [6] (H69AR cells + 2 uM doxorubicin) was 0.7% (inactive). Also, the inhibition in test [7] is -2.76% (inactive); in test [8] it was 2.3% (inactive).

Consider `COc1ccc(OC)c(C(=O)CSc2nnc(-c3ccc(OC)c(OC)c3)o2)c1`, for which the viability in test [1] was 104%; in test [3], 104% (inactive); in test [4], 75.9% (inactive); in test [5], 74.5% (inactive); in test [6] (setting [9]) it was 73.7%; in test [6] (setting [10]), 74.5%. Further, the Her2 level in test [2] is 104% (inactive). The differential viability (reversal) in test [6] (H69AR cells + 2 uM doxorubicin) was 0.865% (inactive). The results for the inhibition in test [7] and in test [8] were -5.32% (inactive) and -8.85% (inactive), respectively.

`CCOc1cc(C(=O)NCC2CCCO2)cc(OCC)c1OCC` (stereo not given): the viability was 100% in test [1]; 100% (inactive) in test [3]; 119% (inactive) in test [4]; 102% (inactive) in test [5]; 92.2% in test [6] (setting [9]); 102% in test [6] (setting [10]). In test [2], the Her2 level was 110% (inactive). The differential viability (reversal) in test [6] (H69AR cells + 2 uM doxorubicin) is 10% (inactive). Besides, the inhibition is -4.86% (inactive) in test [7] and -5.33% (inactive) in test [8].

With `CCOC(=O)C1=C(c2ccccc2)NC(=O)NC1c1ccc(N(C)C)cc1` (stereo not given), the viability in test [1] was 85.5%; in test [3], 85.5% (inactive); in test [4] it was 106% (inactive); in test [5] it was 97.6% (inactive); in test [6] (setting [9]), 97%; in test [6] (setting [10]) it was 97.6%. Besides, in test [2], the Her2 level was 87% (inactive). Besides, the differential viability (reversal) in test [6] (H69AR cells + 2 uM doxorubicin) was 0.56% (inactive). The inhibition is -2.08% (inactive) in test [7] and 14.7% (inactive) in test [8].

In the case of `Cn1nc(C(=O)Nc2cccc(C(F)(F)F)c2)ccc1=O`, the viability in test [1] was 95.5%; in test [3], 95.5% (inactive); in test [4], 107% (inactive); in test [5] it was 91.5% (inactive); in test [6] (setting [9]), 84.7%; in test [6] (setting [10]) it was 91.5%. In test [2], the Her2 level was 92% (inactive). In addition, in test [6] (H69AR cells + 2 uM doxorubicin), the differential viability (reversal) is 6.87% (inactive). The inhibition in test [7] was -3.29% (inactive); in test [8], 1.45% (inactive).

In the case of `O=C1CC(Cc2ccccc2)C(=O)N1CCCn1ccnc1` (stereo not given), the viability in test [1] was 101%; in test [3] it was 101% (inactive); in test [4], 103% (inactive); in test [5] it was 92.2% (inactive); in test [6] (setting [9]) it was 84%; in test [6] (setting [10]) it was 92.2%. In addition, the Her2 level in test [2] was 102% (inactive). Besides, in test [6] (H69AR cells + 2 uM doxorubicin), the differential viability (reversal) is 8.18% (inactive). Besides, the inhibition is -3.85% (inactive) in test [7] and -0.5% (inactive) in test [8].

In the case of `CCSc1oc(-c2cccs2)nc1S(=O)(=O)c1ccccc1`, the viability is 93.5% in test [1]; 93.5% (inactive) in test [3]; 59.9% (inactive) in test [4]; 82% (inactive) in test [5]; 76.3% in test [6] (setting [9]); 82% in test [6] (setting [10]). Also, the Her2 level in test [2] was 104% (inactive). In addition, the differential viability (reversal) in test [6] (H69AR cells + 2 uM doxorubicin) is 5.72% (inactive). Besides, the inhibition was -5.33% (inactive) in test [7] and 1.83% (inactive) in test [8].

With `CCOC(=O)c1cc2c(=O)n3cccc(C)c3nc2n(CCc2ccccc2)c1=N`, the viability was 82% in test [1]; 82% (inactive) in test [3]; 75.9% (inactive) in test [4]; 77.9% (inactive) in test [5]; 79.8% in test [6] (setting [9]); 77.9% in test [6] (setting [10]). Moreover, the Her2 level in test [2] is 72% (inactive). Also, the differential viability (reversal) in test [6] (H69AR cells + 2 uM doxorubicin) was -1.89% (inactive). Besides, the inhibition in test [7] was -4.8% (inactive); in test [8], 5.9% (inactive).

With `O=C(O)c1oc2ccccc2c1-n1cccc1`, the viability in test [1] is 102%; in test [3] it was 102% (inactive); in test [4], 102% (inactive); in test [5], 96.8% (inactive); in test [6] (setting [9]) it was 97.8%; in test [6] (setting [10]), 96.8%. In addition, the Her2 level in test [2] was 86.5% (inactive). The differential viability (reversal) in test [6] (H69AR cells + 2 uM doxorubicin) was -0.995% (inactive). Moreover, the figures for the inhibition in test [7] and in test [8] were -4.8% (inactive) and 0.16% (inactive), respectively.
